From PubChem BioAssay
Only a selection was taken, and hits are over-represented in it overall.
Lung fibro prol – blocks proliferation of human lung fibroblasts; LL 47 human lung fibroblast viability, ATP luminescence; hits give low values; viability, % at 10 µM; 85,000 compounds, 1.1% hits; AID 719;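 active means viability at or below 50% in the single dose screen; inactive means viability above 50%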;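 further: compound exposure lasted 72 h before the ATP readout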
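Signal: luminescent ATP detection, CellTiter-Glo; assay system: LL 47 human lung fibroblasts; input: 1,150 cells/well; incubation: overnight cell rest, 72 h compound treatment at 37 °C; measure: % viability versus median cells-only luminescence; medium: IMEM growth medium with 15% fetal bovine serum; dosing: compound addition at 0.1% DMSO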
PTEN del growth – PTEN-deleted cell growth suppression | viability, % at 10 µM | AID 827 | HCT116 PTEN-null viability, CellTiter-Glo, 60 h; hits give low values | 140,000 compounds, 1.2% hits;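 active means viability at or below a set limit, 4 SD under the median of all tested compounds, cut at about 3.7% in these data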;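 further: PTEN knockout HCT116 line with beta catenin targeted HCT116 as companion control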
HUVEC inhibit – human endothelial cell proliferation inhibition. HUVEC proliferation, CellTiter-Glo luminescence, 72 h; hits give low values. viability, % at 10 µM (by protocol). 86,000 compounds, 1.1% hits;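 active means viability at or below 30%; inactive means viability above 30%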
H69AR growth 86K – blocks growth of human H69AR lung tumor cells; H69AR lung tumor viability, ATP luminescence, 72 h; hits give low values; viability, % at 10 µM; 85,000 compounds, 6% hits; AID 598;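 active means viability at or below 40%; inactive means viability above 40%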;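 further: multidrug resistant small cell line overexpressing MRP-1 efflux transporter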
HCT116 bCat-KO – beta-catenin-lacking colon tumor cell growth suppression. HCT116 beta-catenin knockout viability, CellTiter-Glo, 60 h; hits give low values. viability, % at 10 µM. 140,000 compounds, 1.5% hits. AID 818;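 active means viability at or under a set limit, the compound median less 4 SD, cut at about 6% in these data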
A number is an active result.

What do the screens show for `O=C1/C(=C/c2ccc([N+](=O)[O-])cc2)C=C(c2ccccc2)N1c1ccc(O)cc1`?
Lung fibro prol: inactive; PTEN del growth: 2.2; HUVEC inhibit: 9.9; H69AR growth 86K: 26.1; HCT116 bCat-KO: 2.2

Results for CCOc1cc2nc(-c3ccc(OC)c(OC)c3)nc(N3CC(C)OC(C)C3)c2cc1OC (centres undefined) ?
PTEN del growth: inactive; HCT116 bCat-KO: inactive

Results for COC1=CC(=O)CC(C)C12Oc1c(Cl)c(OC)cc(OC)c1C2=O (centres undefined) ?
Lung fibro prol: inactive; PTEN del growth: inactive; HUVEC inhibit: inactive; H69AR growth 86K: 29; HCT116 bCat-KO: inactive

What do the screens show for `CCN1C(=O)/C(=C2\SC(=S)N(CCCOC)C2=O)c2ccccc21`?
Lung fibro prol: inactive; PTEN del growth: inactive; HUVEC inhibit: inactive; H69AR growth 86K: 31.4; HCT116 bCat-KO: inactive

Results for O=C(Cn1nnc(-c2ccccc2F)n1)Nc1ccc(C(=O)N2CCOCC2)cc1 ?
Lung fibro prol: inactive; PTEN del growth: inactive; HUVEC inhibit: inactive; H69AR growth 86K: inactive; HCT116 bCat-KO: inactive

Results for O=C(Nc1cccnc1)c1ccc(Br)s1 ?
Lung fibro prol: 35.3; PTEN del growth: inactive; HUVEC inhibit: inactive; H69AR growth 86K: 7.5; HCT116 bCat-KO: inactive

How did CCCCNC(=O)CSc1nc2cc(OC)c(OC)cc2c(=O)n1Cc1ccc(OC)cc1 do in these assays?
PTEN del growth: 0.6; HCT116 bCat-KO: 1.3

Results for Cc1cc(NC(=O)CN2CC3CC(C2)c2cccc(=O)n2C3)nc2c1c(=O)oc1ccccc12 (centres undefined) ?
Lung fibro prol: inactive; HUVEC inhibit: inactive; H69AR growth 86K: inactive

What do the screens show for `N#C/C(=C\c1ccc(OCc2ccc(C(=O)O)cc2)cc1)C(=O)N1CCOCC1`?
PTEN del growth: inactive; HCT116 bCat-KO: inactive

Results for COC(=O)C(C)Sc1nc2c(c(-c3ccc(OC)cc3)c1C#N)-c1ccccc1C2=O (centres undefined) ?
Lung fibro prol: inactive; HUVEC inhibit: inactive; H69AR growth 86K: 34

How did CC(C)=NOc1cc(NC(=O)CCl)cc([N+](=O)[O-])c1 do in these assays?
PTEN del growth: 3.0; HCT116 bCat-KO: 3.3

How did COc1cccc2c(=O)n(CC(=O)NC3CCCC3)ccc12 do in these assays?
Lung fibro prol: inactive; PTEN del growth: inactive; HUVEC inhibit: inactive; H69AR growth 86K: inactive; HCT116 bCat-KO: inactive

How did Cc1cc(C)cc(NC2=NC3(CCCCC3)N=C(N)N2)c1 do in these assays?
Lung fibro prol: inactive; PTEN del growth: inactive; HUVEC inhibit: inactive; H69AR growth 86K: 18; HCT116 bCat-KO: inactive

How did CCOCCCNC(=S)N1C2CCC1CC(NC(=O)NC1CCCCC1)C2 (centres undefined) do in these assays?
PTEN del growth: inactive; HCT116 bCat-KO: inactive

How did COc1ccc2[nH]c3c(N4CCC(O)(c5cccc(C(F)(F)F)c5)CC4)ncnc3c2c1 do in these assays?
PTEN del growth: inactive; HCT116 bCat-KO: 4.5

What do the screens show for `Cc1ccc(-n2c(C)nc3c(cnn3-c3ccc(F)cc3)c2=O)cc1C`?
Lung fibro prol: inactive; PTEN del growth: inactive; HUVEC inhibit: inactive; H69AR growth 86K: inactive; HCT116 bCat-KO: inactive

How did CCOc1cc2[nH]c(=O)n(Cc3cccc(OC)c3)c(=O)c2cc1OCC do in these assays?
Lung fibro prol: inactive; PTEN del growth: inactive; HUVEC inhibit: inactive; H69AR growth 86K: 21; HCT116 bCat-KO: inactive

Results for CCOc1cc(/C=N/O)ccc1OCc1ccc(F)cc1 ?
PTEN del growth: inactive; HCT116 bCat-KO: inactive

How did CC1Cc2nc(SCC(=O)NCc3ccco3)n(-c3ccccc3)c(=O)c2S1 (centres undefined) do in these assays?
Lung fibro prol: inactive; PTEN del growth: inactive; HUVEC inhibit: inactive; H69AR growth 86K: inactive; HCT116 bCat-KO: inactive

How did CC/C(O)=C(/C#N)c1nnc2n1CCCCC2 do in these assays?
Lung fibro prol: inactive; PTEN del growth: inactive; HUVEC inhibit: inactive; H69AR growth 86K: inactive; HCT116 bCat-KO: inactive

Results for CC(C)Cn1c(C(C)C)nc([N+](=O)[O-])c1Sc1ccc(Cl)cn1 ?
Lung fibro prol: inactive; PTEN del growth: inactive; HUVEC inhibit: inactive; H69AR growth 86K: 18.8; HCT116 bCat-KO: inactive

Results for CCOC(=O)c1cnn(CCOC(=O)c2cccc(F)c2)c1NC(=O)c1cccc(F)c1 ?
PTEN del growth: inactive; HCT116 bCat-KO: inactive

How did O=c1c2cc3ccccc3n2cnn1Cc1ccccc1F do in these assays?
Lung fibro prol: inactive; PTEN del growth: inactive; HUVEC inhibit: inactive; H69AR growth 86K: 17; HCT116 bCat-KO: inactive

What do the screens show for `O=C(O)CCCCCN1C(=O)/C(=C\c2ccncc2)SC1=S`?
PTEN del growth: inactive; HCT116 bCat-KO: inactive

Results for COC(=O)c1cn(CC(=O)NC2CCCCC2)c2ccccc12 ?
Lung fibro prol: inactive; PTEN del growth: inactive; HUVEC inhibit: inactive; H69AR growth 86K: inactive; HCT116 bCat-KO: inactive

Results for COc1ccc(NC(=O)Nc2nnc(N3CCC(C)CC3)s2)cc1OC ?
Lung fibro prol: inactive; PTEN del growth: inactive; HUVEC inhibit: inactive; H69AR growth 86K: 37.5; HCT116 bCat-KO: inactive

How did Cn1cc(C(=O)NC2CCCCCC2)c(=O)c2cc(S(=O)(=O)N3CCCC3)ccc21 do in these assays?
PTEN del growth: inactive; HUVEC inhibit: inactive; H69AR growth 86K: inactive; HCT116 bCat-KO: inactive

How did CCOc1ccccc1NC(=O)Cn1nnc(-c2ccc(OCC)c(OCC)c2)n1 do in these assays?
Lung fibro prol: inactive; PTEN del growth: 2.8; HUVEC inhibit: inactive; H69AR growth 86K: 3.5; HCT116 bCat-KO: 2.0

Results for COc1ccccc1CNC(=O)c1ccccc1N ?
Lung fibro prol: inactive; PTEN del growth: inactive; HUVEC inhibit: inactive; H69AR growth 86K: inactive; HCT116 bCat-KO: inactive

What do the screens show for `Cc1cc(NC(=O)C2CCCCC2)nc2c1c(=O)oc1ccccc12`?
PTEN del growth: inactive; HCT116 bCat-KO: inactive

How did N#CCCS(=O)(=O)c1nnnn1-c1ccccc1 do in these assays?
Lung fibro prol: inactive; HUVEC inhibit: inactive; H69AR growth 86K: 0.4

How did c1ccc(-c2noc(-c3ccc4ccccc4c3)n2)nc1 do in these assays?
Lung fibro prol: inactive; PTEN del growth: inactive; HUVEC inhibit: inactive; H69AR growth 86K: inactive; HCT116 bCat-KO: inactive

How did CCOCCOC(=O)COC(=O)c1ccccc1NC(=O)c1ccccc1 do in these assays?
PTEN del growth: inactive; HCT116 bCat-KO: inactive

Results for Cc1ccc2c(c1)c1c(n2CC(O)Cn2nc(C)c(Br)c2C)CCCC1 (centres undefined) ?
Lung fibro prol: inactive; PTEN del growth: inactive; HUVEC inhibit: inactive; H69AR growth 86K: inactive; HCT116 bCat-KO: inactive

How did Cc1c(CC(Cl)(Cl)Cl)c2c(n1O)CC(C)(C)CC2=O do in these assays?
PTEN del growth: inactive; HCT116 bCat-KO: inactive

What do the screens show for `COc1ccc(-n2c(SCCC#N)nnc2-c2cc(Cl)ccc2OC)cc1Cl`?
Lung fibro prol: inactive; PTEN del growth: inactive; HUVEC inhibit: inactive; H69AR growth 86K: 24; HCT116 bCat-KO: inactive

Results for N=c1n(Cc2ccccc2)c2ccccc2n1CC(O)COc1ccccc1 (centres undefined) ?
Lung fibro prol: inactive; PTEN del growth: 1.2; HUVEC inhibit: inactive; H69AR growth 86K: 15; HCT116 bCat-KO: 0.9
